Activity calls are given as the source filed them.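 The calls were made as follows, unless noted: active = viability increase at or above a cutoff of the median across tested compounds plus 3 SD (cut at about 8.5% in these data, passing the limit was not always enough); inconclusive = some gains above the cutoff, reason not given; inactive = the rest.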

One experiment can be described thus: S. cerevisiae growth inhibition in restrictive medium, OD615, pilot screen, restrictive growth control, yeast lifespan reduction project (AID 706;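 active = growth inhibition above a set limit, 3 SD over mean compound inhibition, in both replicates, cut at about 43% in these data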;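 also: modified DeaD lifespan yeast strain shifted to restrictive glucose medium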). Particulars: OD615, 48 h, at 10 µM, active compounds read high. The procedure, abridged: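 Assay system: engineered S. cerevisiae DeaD strain; Buffer or medium: CSMM-D glucose medium; Dosing: 10 µM compound, 0.25% DMSO; Times: cell pre-growth 4 h, compound exposure 48 h, 30 °C; Detection: absorbance (optical density) measured at 615 nm.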
As to `Brc1ccc(Oc2nnnn2-c2ccccc2)cc1`, the growth inhibition is -3.68% (inactive).
As for `COc1cc(Cl)c(S(=O)(=O)N2CCN(Cc3ccc4c(c3)OCO4)CC2)cc1Cl`, the growth inhibition was -4.02% (inactive).
Same read-out and setting: with `Cc1ccc(-c2nc(C(=O)NC3CCCCCC3)no2)cc1` the figure was 5.45% (inactive); with `O=C(c1cc(C2CC2)on1)N1CCN(c2ccc(F)cc2)CC1`, -26.9% (inactive); with `Brc1ccc(-c2nnc3ccc(N4CCN(c5ccccc5)CC4)nn23)cc1`, -10.7% (inactive).
The same measure, in the same setting: with `CCOC(=O)c1ccccc1NC1c2ccccc2C(=O)N1c1ccc(C)cn1` (configuration not stated) the figure was 6.58% (inactive); with `O=C1c2ccccc2C(Nc2ccc(S(=O)(=O)N3CCOCC3)cc2)N1c1cccnc1` (configuration not stated), -1.27% (inactive); with `Cc1ccccc1S(=O)(=O)Cc1ccc(C(=O)N2CC(C)CC(C)C2)o1` (configuration not stated), -32% (inactive).
In the case of `CCOC(=O)C1CCN(C(=O)Nc2ccc(Cl)cc2)CC1`, the growth inhibition was -13.1% (inactive).
The same measure, in the same setting: with `Cc1c(S(=O)(=O)N2CCc3ccccc3C2)c(=O)n(C)c(=O)n1C` the figure was -10.4% (inactive); with `Cc1ccc(Cl)cc1N1CCN(C(=O)CCS(=O)(=O)c2cccc3nonc23)CC1`, -4.52% (inactive); with `Cn1cccc1Cc1nnc(SCC(=O)Nc2ccc3c(c2)OCCO3)n1CCc1ccccc1`, 22.1% (inactive).
Same read-out and setting: the figure for `COc1ccc(-c2n[nH]c(C)c2-c2cnn(-c3ccccc3)c2)c(O)c1` is 0.745% (inactive); for `N#CCCN1CCN(C(=S)c2ccc(-c3cccc(Cl)c3)o2)CC1` it is 22.7% (inactive); for `COc1cccc(NC(=O)c2ccc(S(=O)(=O)N3CCCCC3)cc2)c1` it is 5.21% (inactive).
As for `Cc1cccc(N2CCN(C(=O)c3cc4c(C)nc5ccccc5c4o3)CC2)c1C`, the growth inhibition was -1.81% (inactive).
Same read-out and setting: the figure for `N#Cc1c(NC(=O)CCCN2C(=O)c3ccccc3C2=O)oc(-c2ccccc2)c1-c1ccccc1` is 1.75% (inactive).
Still for that read-out and setting: with `CCn1c(C(C)NC(=O)c2cccc(C)c2)nc2ccccc21` (configuration not stated) the figure was 5.38% (inactive); with `COc1cc(/C=C/C2=NC(=O)C(C)(C)O2)ccc1O`, 6.79% (inactive).
On the same count and under the same terms, with `COc1ccc(OC)c(NC(=O)CN(c2ccc(C(C)C)cc2)S(=O)(=O)c2c(C)noc2C)c1` the figure was -12.1% (inactive); with `O=C(Cn1cc2c(n1)CCCCC2)NCCCN1CCOCC1`, -6.7% (inactive); with `O=C(CCS(=O)(=O)c1cccc2nonc12)N1CCN(c2ccc(F)cc2)CC1`, -0.575% (inactive).
On to `Cc1ccc(CNC(=O)CS(=O)Cc2nc(-c3ccccc3C)oc2C)cc1` (configuration not stated), for which the growth inhibition was 1.06% (inactive).
Same read-out and setting: the figure for `CCC(C)(C(=O)NC1CCCC1)N(C(=O)CNC(C)=O)c1ccc(C)cc1` (configuration not stated) is -5.89% (inactive).
The same measure, in the same setting: with `COc1ccc(OC)c2c1sc(=NC(=O)c1ccco1)n2C` the figure was 4.96% (inactive).
As for `C=CCNc1ncnc2c1cnn2-c1ccc(Cl)cc1`, the growth inhibition was 1.64% (inactive).
On the same count and under the same terms, with `O=C(c1cnn2ccccc12)N1CCCc2ccccc21` the figure was -1.29% (inactive); with `COc1cc2c(cc1OC)C(C)N(C(=O)c1cc3ccccc3o1)CC2` (configuration not stated), 10.2% (inactive); with `CCOC(=O)C1CCCN(C(=O)CCCn2nc(C)n3c(cc4sccc43)c2=O)C1` (configuration not stated), -16.8% (inactive).
Still for that read-out and setting: with `CCCc1nnc(NC(=O)c2ccncc2)s1` the figure was -3.19% (inactive); with `Cc1ccc(-c2nc(CS(=O)CC(=O)NCc3ccc(Cl)cc3)c(C)o2)cc1` (configuration not stated), -4.35% (inactive).
Still for that read-out and setting: the figure for `COc1ccc(C)cc1NC(=O)CSc1nnc(-c2ccccn2)n1Cc1ccco1` is 7.74% (inactive); for `Cc1ccc(C)c(C(=O)Nc2c(C(N)=O)oc3ccccc23)c1` it is -1.59% (inactive); for `CCCCSc1nc2c(c(=O)[nH]c(=O)n2C)n1CCc1ccccc1` it is -9.86% (inactive).
For the compound `Cn1c(=O)oc2cc(S(=O)(=O)N3CCC(C(=O)NCC4COc5ccccc5O4)CC3)ccc21` (configuration not stated), the growth inhibition is -19.6% (inactive).
Take `COc1ccccc1-n1c(CNC(=O)c2ccccc2)nnc1SCC(=O)Nc1nnc(C)s1`: the growth inhibition was 0.83% (inactive).

A short description of the next experiment: doxorubicin toxicity protection in MRP-1 cells – H69AR cells, CellTiter-Glo, duplicate, MRP-1 activator project, pilot screen (AID 807).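 Also: compound pretreatment 18-22 h then 72 h combined with doxorubicin; 0% = doxorubicin alone and 100% = vehicle without doxorubicin.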 The settings on record: H69AR viability with doxorubicin, CellTiter-Glo luminescence; at 10 µM; active compounds read high.
Consider `Brc1ccc(Oc2nnnn2-c2ccccc2)cc1`, for which the viability increase is 0.29% (inactive).
Same read-out and setting: the figure for `COc1cc(Cl)c(S(=O)(=O)N2CCN(Cc3ccc4c(c3)OCO4)CC2)cc1Cl` is -2.17% (inactive); for `Cc1ccc(-c2nc(C(=O)NC3CCCCCC3)no2)cc1` it is 4.07% (inactive); for `O=C(c1cc(C2CC2)on1)N1CCN(c2ccc(F)cc2)CC1` it is -1.75% (inactive).
Turning to `Brc1ccc(-c2nnc3ccc(N4CCN(c5ccccc5)CC4)nn23)cc1`, the viability increase was -5.11% (inactive).
Still for that read-out and setting: with `CCOC(=O)c1ccccc1NC1c2ccccc2C(=O)N1c1ccc(C)cn1` (configuration not stated) the figure was -2.23% (inactive); with `O=C1c2ccccc2C(Nc2ccc(S(=O)(=O)N3CCOCC3)cc2)N1c1cccnc1` (configuration not stated), -0.92% (inactive); with `Cc1ccccc1S(=O)(=O)Cc1ccc(C(=O)N2CC(C)CC(C)C2)o1` (configuration not stated), -0.61% (inactive).
Still for that read-out and setting: with `CCOC(=O)C1CCN(C(=O)Nc2ccc(Cl)cc2)CC1` the figure was 1.32% (inactive); with `Cc1c(S(=O)(=O)N2CCc3ccccc3C2)c(=O)n(C)c(=O)n1C`, -0.16% (inactive).
Still for that read-out and setting: with `Cc1ccc(Cl)cc1N1CCN(C(=O)CCS(=O)(=O)c2cccc3nonc23)CC1` the figure was -3.47% (inactive); with `Cn1cccc1Cc1nnc(SCC(=O)Nc2ccc3c(c2)OCCO3)n1CCc1ccccc1`, -1.87% (inactive); with `COc1ccc(-c2n[nH]c(C)c2-c2cnn(-c3ccccc3)c2)c(O)c1`, -2.75% (inactive).
For `N#CCCN1CCN(C(=S)c2ccc(-c3cccc(Cl)c3)o2)CC1`, the viability increase is -0.32% (inactive).
Still for that read-out and setting: the figure for `COc1cccc(NC(=O)c2ccc(S(=O)(=O)N3CCCCC3)cc2)c1` is -1.52% (inactive); for `Cc1cccc(N2CCN(C(=O)c3cc4c(C)nc5ccccc5c4o3)CC2)c1C` it is 4.84% (inactive).
On the same count and under the same terms, the figure for `N#Cc1c(NC(=O)CCCN2C(=O)c3ccccc3C2=O)oc(-c2ccccc2)c1-c1ccccc1` is 2.13% (inactive); for `CCn1c(C(C)NC(=O)c2cccc(C)c2)nc2ccccc21` (configuration not stated) it is -2.68% (inactive).
Still for that read-out and setting: with `COc1cc(/C=C/C2=NC(=O)C(C)(C)O2)ccc1O` the figure was -7.42% (inactive); with `COc1ccc(OC)c(NC(=O)CN(c2ccc(C(C)C)cc2)S(=O)(=O)c2c(C)noc2C)c1`, -4.81% (inactive); with `O=C(Cn1cc2c(n1)CCCCC2)NCCCN1CCOCC1`, 0.92% (inactive).
As for `O=C(CCS(=O)(=O)c1cccc2nonc12)N1CCN(c2ccc(F)cc2)CC1`, the viability increase was 0.64% (inactive).
Still for that read-out and setting: with `Cc1ccc(CNC(=O)CS(=O)Cc2nc(-c3ccccc3C)oc2C)cc1` (configuration not stated) the figure was 0.04% (inactive); with `CCC(C)(C(=O)NC1CCCC1)N(C(=O)CNC(C)=O)c1ccc(C)cc1` (configuration not stated), -0.57% (inactive); with `COc1ccc(OC)c2c1sc(=NC(=O)c1ccco1)n2C`, -5.98% (inactive).
Same read-out and setting: with `C=CCNc1ncnc2c1cnn2-c1ccc(Cl)cc1` the figure was 2.88% (inactive); with `O=C(c1cnn2ccccc12)N1CCCc2ccccc21`, -1.74% (inactive).
On the same count and under the same terms, with `COc1cc2c(cc1OC)C(C)N(C(=O)c1cc3ccccc3o1)CC2` (configuration not stated) the figure was -3.13% (inactive).
Consider `CCOC(=O)C1CCCN(C(=O)CCCn2nc(C)n3c(cc4sccc43)c2=O)C1` (configuration not stated), for which the viability increase was -1.97% (inactive).
For `CCCc1nnc(NC(=O)c2ccncc2)s1`, the viability increase is 0.44% (inactive).
Still for that read-out and setting: with `Cc1ccc(-c2nc(CS(=O)CC(=O)NCc3ccc(Cl)cc3)c(C)o2)cc1` (configuration not stated) the figure was -2.83% (inactive).
The same measure, in the same setting: the figure for `COc1ccc(C)cc1NC(=O)CSc1nnc(-c2ccccn2)n1Cc1ccco1` is -2.4% (inactive).
As to `Cc1ccc(C)c(C(=O)Nc2c(C(N)=O)oc3ccccc23)c1`, the viability increase is -3% (inactive).
For the compound `CCCCSc1nc2c(c(=O)[nH]c(=O)n2C)n1CCc1ccccc1`, the viability increase is -3.38% (inactive).
Still for that read-out and setting: with `Cn1c(=O)oc2cc(S(=O)(=O)N3CCC(C(=O)NCC4COc5ccccc5O4)CC3)ccc21` (configuration not stated) the figure was 0.66% (inactive).
The same measure, in the same setting: the figure for `COc1ccccc1-n1c(CNC(=O)c2ccccc2)nnc1SCC(=O)Nc1nnc(C)s1` is -0.83% (inactive).

For the origin of these results see PubChem BioAssay.
